From ChEMBL document CHEMBL4406794, “N-(7-Cyano-6-(4-fluoro-3-(2-(3-(trifluoromethyl)phenyl)acetamido)phenoxy)benzo[d]thiazol-2-yl)cyclopropanecarboxamide (TAK-632) Analogues as Novel Necroptosis Inhibitors by Targeting Receptor-Interacting Protein Kinase 3 (RIPK3): Synthesis, Structure-Activity Relationships, and in Vivo Efficacy” (J Med Chem, 2019) come the findings set out here.

SMILES strings stand for the structures. The source made the active and inactive calls. The calls are words filed in the database; no cut-off is given here.

The target in data set [1] is Fibroblast growth factor receptor 2 (Homo sapiens) (UniProt P21802). As to the kind of experiment: Inhibition of wild-type human partial length FGFR2 (D457 to E769 residues) expressed in bacterial expression system assessed as enzyme remaining activity at 1000 nM by Kinomescan method relative to control.
Data set [2] has as its target Dual specificity mitogen-activated protein kinase kinase 1 (Homo sapiens) (UniProt Q02750). In words: Inhibition of wild-type human full length MEK1 (M1 to V393 residues) expressed in mammalian expression system assessed as enzyme remaining activity at 1000 nM by Kinomescan method relative to control.
Data set [3] can be described thus: AUC (0 to t) in Sprague-Dawley rat at 5 mg/kg, po by LC-tandem mass spectrometry analysis. The format is ADME, organism-based. As to conditions: in vivo. In short, it runs like this:
(§1)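 Male Sprague-Dawley rats dosed once i.v. at 1 mg/kg or intragastrically at 5 mg/kg. Compound dissolved in 5% DMSO, 10% Tween 80, 75% physiological saline at 0.2 and 1 mg/mL. Blood taken at several time points, plasma spun at 4 °C, stored at -80 °C, assayed by LC/MS/MS. Parameters from individual animals by noncompartmental analysis.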

The target in data set [4] is Platelet-derived growth factor receptor beta (Homo sapiens) (UniProt P09619). In words: Inhibition of wild-type human partial length PDGFRB (V582 to Y1009 residues) expressed in bacterial expression system assessed as enzyme remaining activity at 1000 nM by Kinomescan method relative to control.
Data set [5] concerns the target Mitogen-activated protein kinase 3 (Homo sapiens) (UniProt P27361). In words: Inhibition of wild-type human full length ERK1 (M1 to P379 residues) expressed in bacterial expression system assessed as enzyme remaining activity at 1000 nM by Kinomescan method relative to control.
For data set [6], the target named is Mitogen-activated protein kinase kinase kinase 4 (Homo sapiens) (UniProt Q9Y6R4). In words: Inhibition of wild-type human partial length MAP3K4 (G1319 to E1608 residues) expressed in bacterial expression system assessed as enzyme remaining activity at 1000 nM by Kinomescan method relative to control.
Data set [7] concerns the target Vascular endothelial growth factor receptor 2 (Homo sapiens) (UniProt P35968). In words: Inhibition of wild-type human partial length VEGFR2 (R787 to P1253 residues) expressed in mammalian expression system assessed as enzyme remaining activity at 1000 nM by Kinomescan method relative to control.
Data set [8] addresses T1, Receptor-interacting serine/threonine-protein kinase 1 (Homo sapiens, UniProt Q13546).
T1 sequence (Q13546 whole entry): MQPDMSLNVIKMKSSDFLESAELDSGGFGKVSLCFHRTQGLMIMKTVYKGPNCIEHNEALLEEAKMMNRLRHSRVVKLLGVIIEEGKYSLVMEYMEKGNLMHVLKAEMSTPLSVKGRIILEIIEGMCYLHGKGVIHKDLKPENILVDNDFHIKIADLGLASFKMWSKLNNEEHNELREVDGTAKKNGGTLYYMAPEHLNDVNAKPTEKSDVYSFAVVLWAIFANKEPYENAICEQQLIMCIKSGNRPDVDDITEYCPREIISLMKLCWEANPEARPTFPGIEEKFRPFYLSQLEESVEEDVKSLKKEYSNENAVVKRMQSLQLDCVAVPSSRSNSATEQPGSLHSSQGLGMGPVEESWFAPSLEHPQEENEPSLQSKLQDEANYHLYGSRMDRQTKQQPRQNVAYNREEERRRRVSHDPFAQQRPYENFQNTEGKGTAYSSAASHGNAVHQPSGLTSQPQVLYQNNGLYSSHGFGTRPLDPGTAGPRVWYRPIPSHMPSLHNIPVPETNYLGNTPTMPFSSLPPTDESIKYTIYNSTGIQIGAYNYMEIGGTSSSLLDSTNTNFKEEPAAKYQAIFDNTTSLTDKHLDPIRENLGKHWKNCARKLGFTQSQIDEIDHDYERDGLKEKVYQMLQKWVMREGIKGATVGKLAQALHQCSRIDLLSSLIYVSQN
In words: Inhibition of RIPK1 phosphorylation in TNFalpha/smac mimetic/Z-VAD-fmk stimulated human HT-29 cells at 1 uM treated prior to TNFalpha/smac mimetic/Z-VAD-fmk stimulation and measured after 2 to 4 hrs by SDS-PAGE based immunoblot assay. The format is cell-based. As to conditions: ht-29, 1 µM.

For another data set, the system named is HT-29. In words: Effect on TNFalpha/cycloheximide-induced apoptosis in human HT-29 cells at 3 uM treated prior to TNFalpha/cycloheximide stimulation and measured after 20 hrs by cell-Titer Glo luminescent cell viability assay. As to conditions: ht-29, 20 h. The data set is classed as cell-based. In short, it runs like this:
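HT-29 cells pretreated with compound at 3 μM or DMSO, then given TNF-α 20 ng/mL with either cycloheximide 5 μg/mL (TC) or Smac mimetic 10 nM (TS) for 20 h. Viability read by CellTiter-Glo luminescence.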

Data set [9] can be described thus: Tmax in Sprague-Dawley rat at 5 mg/kg, po by LC-tandem mass spectrometry analysis. The data set is classed as ADME, organism-based. As to conditions: in vivo. In short, it runs like this:
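Male Sprague-Dawley rats received compound iv (1 mg/kg) or intragastrically (5 mg/kg). The vehicle was 5% DMSO, 10% Tween 80 and 75% saline, at 0.2 or 1 mg/mL. Blood was sampled at several time points and centrifuged at 4 °C. Plasma was stored at -80 °C and analysed by LC/MS/MS. Parameters were derived by noncompartmental analysis of individual animal data.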

Data set [10] in a line: AUC (0 to infinity) in Sprague-Dawley rat at 1 mg/kg, iv by LC-tandem mass spectrometry analysis. The note with it: in vivo. The format is ADME, organism-based. Also on record: dose 1 mg/kg, time infinity, route intravenous. In short, it runs like this:
as §1

Data set [11] concerns the target Mitogen-activated protein kinase 14 (Homo sapiens) (UniProt Q16539). In words: Inhibition of wild-type human full length p38-alpha (M1 to S360 residues) expressed in bacterial expression system assessed as enzyme remaining activity at 1000 nM by Kinomescan method relative to control.
A short description of data set [12]: Half-life in Sprague-Dawley rat at 1 mg/kg, iv by LC-tandem mass spectrometry analysis. The format is ADME, organism-based. As to conditions: in vivo. A digest of the protocol: as §1
Another data set deals with Mus musculus. As to the kind of experiment: Protection against TNFalpha/Z-VAD-fmk-induced C57BL/6J mouse model of systemic inflammatory response syndrome at 25 mg/kg, po administered via gavage 2 hrs prior to Z-VAD-fmk addition for 15 mins followed by TNFalpha stimulation for 1 hr and subsequent Z-VAD-fmk addition meaured up to 50 hrs post TNFalpha stimulation relative to control. The data set is classed as functional. In short, it runs like this:
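Overnight-fasted C57BL/6 female mice, n=10 per group. Test compound was given by oral gavage 2 h before mTNF-α. z-VAD-fmk (180 µg) was injected ip, then 15 min later mTNF-α in endotoxin-free PBS was injected iv (400 µg/kg). A second z-VAD-fmk dose (70 µg) was given ip 1 h after TNF. Body temperature and survival were followed against vehicle. One-way ANOVA was used.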

Data set [13] deals with Cyclin-dependent kinase 3 (Homo sapiens) (UniProt Q00526). As to the kind of experiment: Inhibition of wild-type human full length CDK3 (M1 to H305 residues) expressed in bacterial expression system assessed as enzyme remaining activity at 1000 nM by Kinomescan method relative to control.
The test system of a further data set is L929. As to the kind of experiment: Cytoprotection against TNFalpha/Z-VAD-fmk-induced necroptosis in mouse L929 cells at 0.01 to 1 uM treated prior to TNFalpha/Z-VAD-fmk stimulation and measured after 4 hrs by cell-Titer Glo luminescent cell viability assay. The data set is classed as functional, cell-based. A digest of the protocol:
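Mouse L929 cells (DMEM, 10% FBS) pretreated with compound at the indicated concentrations, then given mouse TNF-α 20 ng/mL and z-VAD-fmk 20 μM for 4 h. Viability read by CellTiter-Glo luminescence.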

Fibroblast growth factor receptor 2 (Homo sapiens), sequence (P21802 22-821 limits assumed): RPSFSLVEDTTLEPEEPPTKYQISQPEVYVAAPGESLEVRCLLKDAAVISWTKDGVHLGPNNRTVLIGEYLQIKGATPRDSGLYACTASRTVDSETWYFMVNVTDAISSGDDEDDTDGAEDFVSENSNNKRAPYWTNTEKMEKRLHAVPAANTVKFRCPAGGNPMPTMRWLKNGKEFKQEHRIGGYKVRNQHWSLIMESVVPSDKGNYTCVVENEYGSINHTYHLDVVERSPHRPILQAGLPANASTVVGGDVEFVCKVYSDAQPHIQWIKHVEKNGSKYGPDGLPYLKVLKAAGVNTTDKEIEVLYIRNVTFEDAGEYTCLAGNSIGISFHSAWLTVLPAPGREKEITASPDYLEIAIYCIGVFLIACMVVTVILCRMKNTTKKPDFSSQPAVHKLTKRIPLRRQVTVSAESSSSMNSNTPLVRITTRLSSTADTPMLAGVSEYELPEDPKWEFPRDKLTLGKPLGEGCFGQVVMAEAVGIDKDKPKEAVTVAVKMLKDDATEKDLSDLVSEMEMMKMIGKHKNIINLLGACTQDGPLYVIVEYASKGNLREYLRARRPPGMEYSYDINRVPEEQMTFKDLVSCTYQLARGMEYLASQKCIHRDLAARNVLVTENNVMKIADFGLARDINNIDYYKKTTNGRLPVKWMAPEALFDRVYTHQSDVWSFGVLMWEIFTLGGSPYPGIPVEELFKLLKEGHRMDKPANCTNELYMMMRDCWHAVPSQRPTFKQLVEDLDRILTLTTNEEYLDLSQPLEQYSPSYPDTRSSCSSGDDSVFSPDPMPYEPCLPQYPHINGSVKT
Platelet-derived growth factor receptor beta (Homo sapiens), sequence (P09619 whole entry, the tested form may be a part): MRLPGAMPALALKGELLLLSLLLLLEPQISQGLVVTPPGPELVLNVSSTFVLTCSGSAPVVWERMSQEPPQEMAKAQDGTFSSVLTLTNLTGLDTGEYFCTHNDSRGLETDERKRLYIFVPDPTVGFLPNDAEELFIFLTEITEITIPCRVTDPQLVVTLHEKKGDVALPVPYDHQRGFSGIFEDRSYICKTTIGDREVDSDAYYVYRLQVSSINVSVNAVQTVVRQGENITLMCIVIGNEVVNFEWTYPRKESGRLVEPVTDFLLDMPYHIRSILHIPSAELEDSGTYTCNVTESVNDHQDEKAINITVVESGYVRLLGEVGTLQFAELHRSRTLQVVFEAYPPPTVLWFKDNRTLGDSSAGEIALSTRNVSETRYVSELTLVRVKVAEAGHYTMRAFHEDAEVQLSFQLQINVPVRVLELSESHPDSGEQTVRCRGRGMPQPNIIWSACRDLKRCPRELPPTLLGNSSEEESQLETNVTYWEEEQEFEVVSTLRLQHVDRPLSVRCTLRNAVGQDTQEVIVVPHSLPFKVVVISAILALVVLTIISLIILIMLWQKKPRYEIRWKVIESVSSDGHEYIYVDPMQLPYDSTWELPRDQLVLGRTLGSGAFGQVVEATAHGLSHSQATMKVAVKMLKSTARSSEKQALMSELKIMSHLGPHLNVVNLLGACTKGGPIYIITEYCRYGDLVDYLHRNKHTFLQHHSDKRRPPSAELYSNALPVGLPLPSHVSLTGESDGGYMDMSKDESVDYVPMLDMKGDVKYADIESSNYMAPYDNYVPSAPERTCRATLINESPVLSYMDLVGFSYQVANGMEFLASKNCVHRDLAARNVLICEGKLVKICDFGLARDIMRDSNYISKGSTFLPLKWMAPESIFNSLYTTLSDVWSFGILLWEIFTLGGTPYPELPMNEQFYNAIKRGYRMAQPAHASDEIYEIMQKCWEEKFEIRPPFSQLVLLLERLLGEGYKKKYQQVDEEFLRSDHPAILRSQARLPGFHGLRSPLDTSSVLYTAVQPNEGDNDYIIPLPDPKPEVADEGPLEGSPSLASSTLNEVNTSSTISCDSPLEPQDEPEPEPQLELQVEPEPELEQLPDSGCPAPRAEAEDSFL
Cyclin-dependent kinase 3 (Homo sapiens), sequence (Q00526 whole entry, looked up, the tested form may be a part): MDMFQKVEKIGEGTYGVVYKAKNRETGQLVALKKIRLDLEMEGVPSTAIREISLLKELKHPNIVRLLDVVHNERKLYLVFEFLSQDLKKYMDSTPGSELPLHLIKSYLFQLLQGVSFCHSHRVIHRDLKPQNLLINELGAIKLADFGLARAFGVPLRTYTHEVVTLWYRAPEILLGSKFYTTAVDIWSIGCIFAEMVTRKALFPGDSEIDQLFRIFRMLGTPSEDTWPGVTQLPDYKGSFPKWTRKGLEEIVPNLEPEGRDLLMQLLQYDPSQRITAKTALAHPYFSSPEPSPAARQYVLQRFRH
Mitogen-activated protein kinase kinase kinase 4 (Homo sapiens), sequence (Q9Y6R4 whole entry, the tested form may be a part): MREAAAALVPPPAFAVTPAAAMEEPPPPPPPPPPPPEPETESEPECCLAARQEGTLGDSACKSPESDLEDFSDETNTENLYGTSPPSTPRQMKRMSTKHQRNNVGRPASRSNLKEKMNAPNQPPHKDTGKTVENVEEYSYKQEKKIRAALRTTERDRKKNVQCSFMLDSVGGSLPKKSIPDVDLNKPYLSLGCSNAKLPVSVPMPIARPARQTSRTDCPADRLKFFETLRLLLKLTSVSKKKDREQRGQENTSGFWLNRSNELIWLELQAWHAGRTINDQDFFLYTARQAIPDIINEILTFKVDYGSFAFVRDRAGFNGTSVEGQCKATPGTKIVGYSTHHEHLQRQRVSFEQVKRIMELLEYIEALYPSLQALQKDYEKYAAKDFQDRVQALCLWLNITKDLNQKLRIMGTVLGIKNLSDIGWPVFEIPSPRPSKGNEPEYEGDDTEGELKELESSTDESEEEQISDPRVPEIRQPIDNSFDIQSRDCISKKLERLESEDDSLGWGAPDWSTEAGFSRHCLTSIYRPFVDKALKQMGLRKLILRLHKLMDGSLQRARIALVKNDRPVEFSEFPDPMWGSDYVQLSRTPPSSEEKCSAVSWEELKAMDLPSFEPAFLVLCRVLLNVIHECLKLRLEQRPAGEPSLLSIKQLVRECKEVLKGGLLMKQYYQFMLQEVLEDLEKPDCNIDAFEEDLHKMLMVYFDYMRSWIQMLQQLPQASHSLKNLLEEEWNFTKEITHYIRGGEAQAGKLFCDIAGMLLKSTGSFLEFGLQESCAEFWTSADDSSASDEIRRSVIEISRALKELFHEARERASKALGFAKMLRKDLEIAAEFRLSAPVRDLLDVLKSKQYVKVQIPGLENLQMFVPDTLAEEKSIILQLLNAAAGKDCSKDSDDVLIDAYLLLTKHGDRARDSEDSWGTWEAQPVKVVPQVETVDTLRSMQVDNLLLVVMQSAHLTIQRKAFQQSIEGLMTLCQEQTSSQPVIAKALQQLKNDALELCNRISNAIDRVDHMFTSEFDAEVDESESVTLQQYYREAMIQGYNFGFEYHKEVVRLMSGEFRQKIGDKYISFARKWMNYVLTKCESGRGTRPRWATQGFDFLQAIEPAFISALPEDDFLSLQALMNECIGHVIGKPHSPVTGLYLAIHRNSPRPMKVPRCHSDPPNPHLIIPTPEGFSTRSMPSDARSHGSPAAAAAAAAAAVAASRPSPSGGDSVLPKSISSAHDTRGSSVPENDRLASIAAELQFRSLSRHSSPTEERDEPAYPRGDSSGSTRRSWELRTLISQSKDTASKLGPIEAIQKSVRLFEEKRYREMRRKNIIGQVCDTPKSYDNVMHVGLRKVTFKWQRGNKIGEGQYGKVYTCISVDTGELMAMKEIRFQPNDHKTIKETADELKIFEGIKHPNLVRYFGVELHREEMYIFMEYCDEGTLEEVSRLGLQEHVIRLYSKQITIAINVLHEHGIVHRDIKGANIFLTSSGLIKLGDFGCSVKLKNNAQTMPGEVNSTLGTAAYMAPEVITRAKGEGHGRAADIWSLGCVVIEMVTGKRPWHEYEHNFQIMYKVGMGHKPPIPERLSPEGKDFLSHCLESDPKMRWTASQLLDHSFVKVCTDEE
Dual specificity mitogen-activated protein kinase kinase 1 (Homo sapiens), sequence (Q02750 whole entry, the tested form may be a part): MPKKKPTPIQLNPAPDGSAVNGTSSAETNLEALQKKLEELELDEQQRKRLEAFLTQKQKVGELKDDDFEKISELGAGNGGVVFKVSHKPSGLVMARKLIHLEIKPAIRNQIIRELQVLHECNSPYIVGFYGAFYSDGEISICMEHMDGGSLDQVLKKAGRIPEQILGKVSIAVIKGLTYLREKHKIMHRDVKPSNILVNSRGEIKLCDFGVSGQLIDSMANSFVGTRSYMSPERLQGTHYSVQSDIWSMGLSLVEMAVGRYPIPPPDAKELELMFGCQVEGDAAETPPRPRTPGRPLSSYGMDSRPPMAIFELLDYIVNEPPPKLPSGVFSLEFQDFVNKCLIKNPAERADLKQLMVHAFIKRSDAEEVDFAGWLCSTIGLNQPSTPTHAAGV
Mitogen-activated protein kinase 14 (Homo sapiens), sequence (Q16539 whole entry, the tested form may be a part): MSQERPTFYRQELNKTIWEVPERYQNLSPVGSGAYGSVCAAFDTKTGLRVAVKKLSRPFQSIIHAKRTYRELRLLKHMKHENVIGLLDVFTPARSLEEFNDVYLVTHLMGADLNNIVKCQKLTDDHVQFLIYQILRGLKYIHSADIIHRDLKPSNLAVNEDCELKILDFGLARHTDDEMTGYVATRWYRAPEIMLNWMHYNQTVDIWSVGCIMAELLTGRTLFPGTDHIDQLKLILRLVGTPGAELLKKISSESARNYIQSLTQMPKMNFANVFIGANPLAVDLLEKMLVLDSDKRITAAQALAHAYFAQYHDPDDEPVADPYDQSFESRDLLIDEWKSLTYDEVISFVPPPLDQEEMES
Mitogen-activated protein kinase 3 (Homo sapiens), sequence (P27361 whole entry, the tested form may be a part): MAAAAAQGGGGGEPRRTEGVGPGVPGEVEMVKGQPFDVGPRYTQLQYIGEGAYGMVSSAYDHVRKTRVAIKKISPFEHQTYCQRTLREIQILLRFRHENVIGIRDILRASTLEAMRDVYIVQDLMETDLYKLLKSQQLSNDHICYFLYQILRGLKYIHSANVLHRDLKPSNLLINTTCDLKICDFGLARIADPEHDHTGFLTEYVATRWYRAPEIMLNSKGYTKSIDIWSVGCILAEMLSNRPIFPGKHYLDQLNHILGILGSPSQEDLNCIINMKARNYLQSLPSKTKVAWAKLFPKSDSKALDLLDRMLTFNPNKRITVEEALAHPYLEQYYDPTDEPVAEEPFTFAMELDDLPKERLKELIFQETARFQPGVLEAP

For `O=C(Nc1cccc(Br)c1)Nc1cc(Oc2ccc3nc(NC(=O)C4CC4)sc3c2)ccc1F`, the Activity is 22% in [1]; 100% in [2]; 0% in data set [4]; 100% in [5]; 100% in data set [6]; 2.8% in [7]. Also, the Activity entry in the data set on HT-29 was “Non-Toxic”; in data set [11], 23%; in the data set on Mus musculus it was 100%; in [13] it was 96%. The compound further came in with an AUC(0-t) in data set [3] of 7010 ng·h/mL. In addition, the “inhibition (INH)” value in data set [8] was “Not Active”. Also, the Tmax in data set [9] was found to be 8.67 h. Besides, in data set [10], the AUC(0-inf) worked out at 6500 ng·h/mL. The compound further had a half-life in data set [12] of 924 min. The outcome with L929 was Active.
